Published values of several laboratories.
Protocols differ between the studies behind these lines.
Target: Ephrin type-B receptor 3 (EPHB3, Homo sapiens, UniProt P54753)
One construct used (P54753 34-998): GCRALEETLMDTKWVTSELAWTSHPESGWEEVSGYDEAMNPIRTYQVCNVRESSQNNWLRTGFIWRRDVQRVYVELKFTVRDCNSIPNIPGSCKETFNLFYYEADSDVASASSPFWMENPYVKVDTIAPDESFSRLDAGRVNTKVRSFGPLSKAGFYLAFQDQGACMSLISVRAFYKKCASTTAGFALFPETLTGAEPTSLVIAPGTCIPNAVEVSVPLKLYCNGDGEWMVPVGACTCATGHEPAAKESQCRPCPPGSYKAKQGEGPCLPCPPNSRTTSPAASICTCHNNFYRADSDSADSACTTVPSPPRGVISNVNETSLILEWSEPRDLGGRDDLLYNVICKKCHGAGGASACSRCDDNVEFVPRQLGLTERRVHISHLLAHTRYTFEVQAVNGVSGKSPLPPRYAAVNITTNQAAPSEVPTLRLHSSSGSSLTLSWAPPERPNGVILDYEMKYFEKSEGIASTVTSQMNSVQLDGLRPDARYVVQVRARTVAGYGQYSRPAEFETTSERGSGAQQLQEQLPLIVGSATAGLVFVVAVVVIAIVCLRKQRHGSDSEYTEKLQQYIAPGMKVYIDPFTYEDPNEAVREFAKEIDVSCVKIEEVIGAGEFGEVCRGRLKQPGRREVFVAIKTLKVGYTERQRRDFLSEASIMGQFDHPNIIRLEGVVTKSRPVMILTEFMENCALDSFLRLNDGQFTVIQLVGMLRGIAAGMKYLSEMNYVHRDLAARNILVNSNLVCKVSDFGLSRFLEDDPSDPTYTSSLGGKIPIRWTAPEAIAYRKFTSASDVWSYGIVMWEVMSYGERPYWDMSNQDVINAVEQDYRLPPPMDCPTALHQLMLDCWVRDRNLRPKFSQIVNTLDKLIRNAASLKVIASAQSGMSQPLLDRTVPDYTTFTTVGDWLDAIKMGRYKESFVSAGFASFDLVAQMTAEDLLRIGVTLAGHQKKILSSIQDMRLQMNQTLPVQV

| SMILES | read-out | action | method | concentration | endpoint | result |
| --- | --- | --- | --- | --- | --- | --- |
| O=C1NC(=O)c2cc(Nc3ccc(F)cc3)c(Nc3ccc(F)cc3)cc21 | cell-free assay |  |  | 0.5 µM | remaining signal | 94.7% |
| CCN(CC)c1ccc(C2=NNC(=O)CC2C)cc1[N+](=O)[O-] (stereo not drawn) | enzyme activity | inhibitor |  | 10 µM | remaining activity | 102% |
| COc1cccc(CNC(=O)c2nc3scc(COCc4ccc(C(=O)O)cc4)c3c(=O)[nH]2)c1 | cell-free assay |  | competition with immobilised ligand | 1 µM | remaining binding | 85.4% |
| Cc1ccc(C(=O)NCc2ccsc2)cc1C#Cc1cn(C(C)C)c2ncnc(N)c12 | enzyme activity | inhibitor |  | 1 µM | activity vs control | 100% |
| CN([C@@H]1CCc2c(CC(=O)O)c3ccccc3n2C1)S(=O)(=O)c1ccc(F)cc1 | cell-free assay |  | competition with immobilised ligand | 1 µM | remaining binding | 88% |
| CCN(CC)CCNC(=O)c1c(C)[nH]c(/C=C2\C(=O)Nc3ccc(F)cc32)c1C | enzyme activity | inhibitor |  | 0.3 µM | inhibition | -5% |
| CC(C)(C)c1nc(-c2cccc(NS(=O)(=O)c3c(F)cccc3F)c2F)c(-c2ccnc(N)n2)s1 | enzyme activity | inhibitor | radiometric | 1 µM | remaining activity | 92% |
| CCCS(=O)(=O)Nc1ccc(F)c(C(=O)c2c[nH]c3ncc(-c4ccc(Cl)cc4)cc23)c1F | enzyme activity | inhibitor |  | 1 µM | inhibition | < 10% |
| N#CCCc1ccc2c(c1)-c1[nH]c3ccc([N+](=O)[O-])cc3c1CC(=O)N2 | cell-free assay |  |  | 0.5 µM | remaining signal | 102% |
| Cc1cnc(NC2CCOCC2)nc1-n1cnc(C(=O)NC(CN)c2cc(F)cc(Cl)c2)c1 (stereo not drawn) | enzyme activity | inhibitor | radiometric | 1 µM | remaining activity | 115% |
| COc1cc2ncnc(Nc3ccc(Oc4ccccc4)cc3C)c2cc1OC | enzyme activity | inhibitor |  | 1 µM | inhibition | 1% |
| CS(=O)(=O)N1CCCC(NC(=O)[C@H](CCC2CCCCC2)NC(=O)c2ccc(CNc3ncnc4c3nnn4-c3ccccc3)cc2)C1 (stereo partly drawn) | cell-free assay |  | competition with immobilised ligand | 0.1 µM | remaining binding | 91% |
| Cn1c(=O)n(-c2ccc(C(C)(C)C#N)cc2)c2c3cc(-c4cnc5ccccc5c4)ccc3ncc21 | enzyme activity | inhibitor |  | 10 µM | remaining activity | 117% |
| Cn1cncc1C1=CN(c2ncnc3[nH]cnc23)CCS1 | enzyme activity | inhibitor | radiometric | 2 µM | inhibition | 20.2% |
| Oc1cccc(-c2nc(N3CCOCC3)c3oc4ncccc4c3n2)c1 | enzyme activity | inhibitor |  | 10 µM | remaining activity | 127% |
| CC(C)CC(=O)N1CCc2nc(-c3ccc(Br)cc3)nc(N(C)Cc3ccccc3)c2C1 | cell-free assay |  | competition with immobilised ligand | 0.1 µM | remaining binding | 100% |
| CC/C(=N\NC(=O)NCc1cccc(O)c1)c1ccc(O)c(C)c1O | enzyme activity | inhibitor |  | 0.1 µM | inhibition | 0.6% |
| CCCOc1ccc([C@H]2[C@H](C(=O)O)[C@@H](c3ccc4c(c3)OCO4)CN2CC(=O)Nc2c(CC)cccc2CC)cc1 | cell-free assay |  | competition with immobilised ligand | 1 µM | remaining binding | 97% |
| COc1cc2nccc(Oc3ccc(NC(=O)Nc4ccc(F)cc4F)c(F)c3)c2cc1OC | thermal stability |  | DSF | 10 µM | ΔTm | 5 to 10 °C |
| COc1cc(/C=C/C(=O)CC(=O)/C=C/c2ccc(O)c(OC)c2)ccc1O | enzyme activity | inhibitor |  | 1 µM | activity vs control | 93% |
| O=C1Nc2ccc(Cl)cc2C1=Cc1cc(Cl)c(O)c(Cl)c1 | cell-free assay |  |  | 0.5 µM | remaining signal | 91% |
| Cc1cc(NC(=O)c2cccc(S(F)(F)(F)(F)F)c2)cc(-n2ccn3nc(-c4cccnc4)cc23)c1 | cell-free assay |  | competition with immobilised ligand | 1 µM | remaining binding | 100% |
| Cc1ccc(C(=O)Nc2ccc(CN3CCN(C)CC3)c(C(F)(F)F)c2)cc1C#Cc1cnc2cccnn12 | cell-free assay |  |  | 23.5 nM | remaining signal | 100% |
| Cc1nc(C2CCN(C(=O)c3ccc(OC(F)(F)F)cc3N)CC2)c2ncc(N3CCN(C)CC3)cc2n1 | cell-free assay |  | competition with immobilised ligand | 1 µM | remaining binding | 100% |
| COc1cc(Nc2cnc(C#N)c(O[C@H](C)CN(C)C)n2)ncc1-c1cnn(C)c1 | enzyme activity | inhibitor | radiometric | 1 µM | remaining activity | 68% |
| CN(C(=O)c1ccccc1)c1cc(N(C)c2ccc3c(c2)CCc2ccc(C(=O)NCCN4CCOCC4)cc2C3=O)ccc1F | cell-free assay |  | competition with immobilised ligand | 1 µM | remaining binding | 94% |
| Nc1nc(NC2CCCCC2)sc1C(=O)c1ccccc1 | enzyme activity | inhibitor |  | 10 µM | remaining activity | 88% |
| O=C(Nc1cnn(-c2csc(C(=O)NC3COC3)c2)c1)Nc1c(F)cccc1Cl | enzyme activity | inhibitor |  | 5 µM | remaining activity | 96.5% |
| Nc1ncnc2occ(-c3ccc(NC(=O)Nc4cc(C(F)(F)F)ccc4F)cc3)c12 | cell-free assay |  |  | 20 µM | remaining signal | 0% |
| CNC(=O)c1cc(Oc2ccc(NC(=O)Nc3ccc(Cl)c(C(F)(F)F)c3)cc2)ccn1 | enzyme activity | inhibitor |  | 10 µM | inhibition | 38% |
